# Source: PubChem (several laboratories)
# Only some compounds are listed: those with a hit (about 4.1% of all), similar ones and a draw of the others.
# KCNQ1 block = inhibitors of human KCNQ1 potassium channel. P51787. CHO-K1 KCNQ1, FluxOR thallium flux fluorescence; stronger effect = higher value. B-score at 10 µM. 310,000 compounds, 1.3% hits;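 active = compounds whose thallium flux B-score, printed positive for inhibition, exceeds three library SD while starting fluorescence stays within three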;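 note: channel opened by potassium depolarization with thallium stimulus after 20 min compound exposure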
# Target sequence (P51787 whole entry, looked up): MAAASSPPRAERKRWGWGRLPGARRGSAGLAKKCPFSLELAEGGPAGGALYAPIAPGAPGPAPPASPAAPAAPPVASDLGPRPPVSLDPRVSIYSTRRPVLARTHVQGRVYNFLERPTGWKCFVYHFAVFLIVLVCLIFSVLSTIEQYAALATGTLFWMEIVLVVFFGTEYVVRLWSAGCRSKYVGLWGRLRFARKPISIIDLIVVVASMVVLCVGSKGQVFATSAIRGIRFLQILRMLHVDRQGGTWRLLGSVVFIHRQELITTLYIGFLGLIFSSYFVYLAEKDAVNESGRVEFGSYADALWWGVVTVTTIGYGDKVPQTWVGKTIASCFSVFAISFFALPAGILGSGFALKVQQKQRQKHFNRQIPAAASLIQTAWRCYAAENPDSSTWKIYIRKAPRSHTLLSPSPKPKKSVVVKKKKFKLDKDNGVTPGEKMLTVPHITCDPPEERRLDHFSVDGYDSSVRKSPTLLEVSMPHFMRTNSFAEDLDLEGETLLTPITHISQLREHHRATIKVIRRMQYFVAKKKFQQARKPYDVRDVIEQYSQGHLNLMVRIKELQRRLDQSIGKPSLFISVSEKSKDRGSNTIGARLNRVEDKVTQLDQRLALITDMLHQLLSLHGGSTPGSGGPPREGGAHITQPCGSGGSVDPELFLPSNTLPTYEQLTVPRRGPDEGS
# KCNK3 block = human KCNK3 channel inhibition, primary screen | O14649 | B-score at 10 µM | 340,000 compounds, 0.84% hits | CHO-KCNK3 thallium flux, FluxOR fluorescence; stronger effect = lower value;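 active = B-score under library mean minus 4 SD, starting fluorescence ratio at most library mean plus 5 SD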;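 note: more negative B-score means stronger inhibition of thallium flux through KCNK3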
# hERG rescue = hERG (human) protection from proarrhythmic block; 310,000 compounds, 0.51% hits; activation (rescue from dofetilide block), less the hit threshold, % at 10 µM; Q12809; CHO-hERG, FluxOR thallium flux, dofetilide IC70 present; AID 1511;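 active = activation above the mean of controls blocked by dofetilide plus 5 SD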;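 note: thallium influx through hERG after potassium depolarization seen as dye fluorescence rise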
# KCNK9 inh = inhibitors of human KCNK9 two-pore domain potassium channel. Q9NPC2. 310,000 compounds, 1.2% hits. HEK293 KCNK9, FluxOR thallium flux fluorescence; stronger effect = lower value. AID 488922. B-score at 10 µM;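 active = ratio B-score over 3 SD below the library mean, with starting fluorescence within 5 SD of its mean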;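 note: negative B-score means less thallium flux so channel inhibition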
# Cl transport mod = KCC2 (human) Cl- transport modulation | AID 1456 | KCC2 cells, thallium flux FluoZin-2 fluorescence | 190,000 compounds, 2.2% hits | B-score of Tl+ flux slope (higher = more flux/activation; lower = inhibition) at 10 µM | Q9H2X9;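 active = thallium flux slope and its plate-corrected score both differing from the plate sample mean at a set confidence after two filtering rounds, in either direction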;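 note: slope of fluorescence scaled to starting intensity during 10 to 20 s after thallium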
# KCNQ1 pot = potentiators or activators of human KCNQ1 potassium channel; AID 2648; CHO-K1 KCNQ1, thallium flux FluxOR fluorescence; stronger effect = higher value; P51787; B-score at 10 µM; 310,000 compounds, 0.35% hits;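 active = fluorescence ratio B-score, a plate-corrected score, at least three library SD, with initial intensity B-score within 5 SD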
#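 Medium – assay buffer, equal DMSO in all wells · Material – CHO-K1 cell line with stable KCNQ1 potassium channel expression · Signal – kinetic FluxOR thallium fluorescence, 10-s 1-Hz baseline, 110-s post-stimulus read · Compound – single concentration per compound, DMSO matched to controls · Schedule – 37 °C overnight plating, 90-min dark dye load, 20-min compound pretreatment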
# KCNK9 block conf = human KCNK9 inhibitor confirmation | shares compounds with KCNK9 inh | HEK293 KCNK9 cells, FluxOR thallium flux fluorescence | inhibition, % at 10 µM | 4,900 compounds, 43% hits;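 active = thallium signal inhibited by more than 5 SD of the compound-free buffer control wells, on both duplicate plates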;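 note: 0% = assay buffer control wells without compound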
# Kir21 sel = mouse Kir2.1 off-target activity of KCNK9 modulators. shares compounds with KCNK9 inh. Kir2.1 cells, FluxOR thallium flux fluorescence. inhibition, % at 10 µM. 4,900 compounds, 4% hits. AID 492993;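 active = thallium signal drop more than 5 SD beyond the mean of the no-compound control wells, seen in both duplicate plates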;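 note: signal is fluorescence rise after thallium addition divided by baseline fluorescence; plate controls were assay buffer only for no effect and full block by chlorpromazine control for full effect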
# HEK293 Tl ctr = second counter-screen for KCNK9 modulators: effect in non-induced cells; shares compounds with KCNK9 inh; non-induced KCNK9-HEK293, FluxOR thallium flux; inhibition, % at 10 µM; 4,900 compounds, 40% hits; AID 492997;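 active = thallium signal drop beyond 5 SD of the untreated control mean, on both duplicate plates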;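 note: plate controls were buffer only IC0 wells for no effect and SID17386958 at its maximal inhibitory level for full effect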
# * hit, by the source's call; i = inactive; nt = not tested or not shown.
SMILES,KCNQ1 block,KCNK3 block,hERG rescue,KCNK9 inh,Cl transport mod,KCNQ1 pot,KCNK9 block conf,Kir21 sel,HEK293 Tl ctr
C[C@@H](Oc1ccccc1)c1nnn(Cc2ccccc2)c1-c1c([C@@H](C)Oc2ccccc2)nnn1Cc1ccccc1,i,nt,-7.6,-11.7*,0.64,i,i,i,35.5%*
COc1ccc(C(=O)Nc2ccc(C)cn2)cc1S(=O)(=O)N1CCCc2ccccc21,i,i,-15.9,i,nt,i,nt,nt,nt
O=C(N/N=C/c1ccccn1)c1cc(-c2ccc3ccccc3c2)n[nH]1,i,i,-8.6,-12.8*,-0.964,i,45.0%*,i,31.0%*
COc1ccc(N(C)S(=O)(=O)c2cccc(C(=O)OC(C(=O)Nc3cc(C)cc(C)c3)c3ccccc3)c2)cc1 (stereo not drawn),i,i,-10.5,i,0.295,i,nt,nt,nt
COc1cc(CN2CCCC(C(=O)c3ccccc3SC)C2)cc(OC)c1 (stereo not drawn),i,i,-12.3,i,nt,i,i,i,i
Cc1ccc(Oc2cc(NC(=O)CCCn3nc([N+](=O)[O-])cc3C)cc([N+](=O)[O-])c2)cc1,i,i,-14.3,i,-0.255,i,nt,nt,nt
COc1ccc(NC(C)=O)cc1S(=O)(=O)NCCc1ccccn1,nt,i,nt,nt,nt,nt,nt,nt,nt
Cc1ccc2nsnc2c1S(=O)(=O)N1CCN(Cc2ccc3c(c2)OCO3)CC1,i,i,0.3,i,nt,i,i,i,i
Cc1c(Cl)cccc1NC(=O)COC(=O)c1c2c(nc3ccccc13)CCN(Cc1ccccc1)C2,i,i,-9.5,-12.5*,0.939,i,60.5%*,i,32.0%*
COc1cc(N/N=C/c2ccc(N(C)C)cc2)ncn1,i,i,-10.3,i,0.0536,i,nt,nt,nt
ON=C(CCc1ccccc1)CCc1ccccc1,nt,i,nt,nt,nt,nt,nt,nt,nt
c1cncc(-c2cccnc2)c1,i,i,-7.6,i,nt,i,nt,nt,nt
CN(C)S(=O)(=O)c1ccc(Cl)c(NC(=O)COC(=O)CNS(=O)(=O)c2c(F)cccc2F)c1,nt,i,nt,nt,nt,nt,nt,nt,nt
Cc1cc(=O)oc2cc(NC(=O)CC3(CC(=O)O)CCCC3)ccc12,i,i,-6.1,i,-0.246,i,nt,nt,nt
CC(C)(C)C1=NN(c2ccc([N+](=O)[O-])cc2)C(c2ccccc2)C1 (stereo not drawn),9*,i,-1.7,-8.75*,-0.736,i,44.0%*,i,48.0%*
O=C(/C=C/c1cccc(Cl)c1)Nc1ncccn1,i,i,-6.5,i,1.46,i,nt,nt,nt
Cc1nn(S(=O)(=O)c2ccc(Br)cc2)c(C)c1S(=O)(=O)N1CCOCC1,i,i,-10.3,i,nt,i,nt,nt,nt
CCCC(=O)Nc1sc2c(c1C#N)CCCC2,i,i,-11.2,i,0.91,i,nt,nt,nt
CCN(c1ccccc1)S(=O)(=O)c1ccc(C(=O)N(C)CCc2ccc(OC)c(OC)c2)cc1,i,i,-7.4,i,nt,i,nt,nt,nt
Cc1ccc(C(=O)N(CC(C)C)c2c(N)n(Cc3ccccc3)c(=O)[nH]c2=O)o1,i,i,-11.6,i,nt,i,nt,nt,nt
CCOc1ccc2nc(N3C(=O)/C(=C/c4ccccc4)NC3=S)sc2c1,i,i,44.7*,i,61.6*,134*,i,i,i
COc1cc(OC)c(OC)cc1CN1CCCC(C(=O)c2ccccc2SC)C1 (stereo not drawn),i,i,-9.0,i,nt,i,i,i,i
NC(=O)c1nsc(C(=O)N(Cc2cccnc2)C(C(=O)NCc2ccc(F)cc2)c2ccc(F)cc2)c1N (stereo not drawn),i,i,-8.3,i,nt,i,nt,nt,nt
CC(C)Cn1c2c(c(O)c(C(=O)Nn3c(Cc4ccccc4)nc4ccccc4c3=O)c1=O)CCCC2,i,i,-3.7,i,-0.125,i,nt,nt,nt
CCC[C@H](CN[C@@H](CNC)[C@H](C)CC)NCCc1cc(C(F)(F)F)cc(C(F)(F)F)c1,i,i,-14.2,i,nt,i,nt,nt,nt
SMILES,KCNQ1 block,KCNK3 block,hERG rescue,KCNK9 inh,Cl transport mod,KCNQ1 pot,KCNK9 block conf,Kir21 sel,HEK293 Tl ctr
Nc1ncnc(Nc2cccc(C(F)(F)F)c2)n1,i,i,-11.4,i,-0.484,i,nt,nt,nt
CN(C(=O)c1ccc(NC(=O)Cc2ccc([N+](=O)[O-])cc2)cc1)C1CCCC1,nt,i,nt,nt,nt,nt,nt,nt,nt
C=CCn1c(COc2ccc(F)cc2)nnc1SCC(=O)NC1CCS(=O)(=O)C1 (stereo not drawn),i,i,-13.4,i,nt,i,nt,nt,nt
O=C(c1sc2ccccc2c1Cl)N1CCN(c2ncccn2)CC1,i,i,-8.2,i,-0.767,i,nt,nt,nt
CCC1Oc2ccc(C)cc2N(CC(=O)N(Cc2ccc(C)o2)C2CCCC2)C1=O (stereo not drawn),i,i,-17.6,i,-0.725,i,i,i,34.5%*
CCN(C(=O)COC(=O)c1ccc(C=O)cc1)c1c(N)n(Cc2ccccc2)c(=O)[nH]c1=O,nt,i,nt,nt,nt,nt,nt,nt,nt
Cc1cc(C)cc(CC2CC(=O)N(c3ccc4c(c3)OCCO4)C2=O)c1 (stereo not drawn),i,i,-3.2,i,nt,i,i,i,i
Oc1ccc(Cl)cc1Cc1cc(Cl)ccc1O,i,i,-36.8,-14*,0.0119,i,58.5%*,i,35.0%*
Cc1cc(C(=O)CSc2nnnn2C)c(C)n1-c1ccc2c(c1)OCCO2,i,i,-12.3,i,0.813,i,nt,nt,nt
COc1ccc2[nH]c3c(c2c1)CCN1C(=O)C(CC(=O)NC(C)(C)C)C[C@H](C(=O)N2CCCCC2)[C@@]31C (stereo partly drawn),nt,i,nt,nt,nt,nt,nt,nt,nt
COc1ccc2c(c1)CC(C(=O)Nc1ccc(Cl)cc1)/C(=N/O)O2 (stereo not drawn),i,i,-5.0,i,nt,i,nt,nt,nt
CCOC(=O)C1CCN(c2c([N+](=O)[O-])c(C(Cl)Cl)nn2-c2ccccc2)CC1,i,i,-9.8,i,0.685,i,i,i,i
CCCN=C1N/C(=C\c2ccco2)C(=O)N1c1ccccc1,i,i,-4.5,i,0.119,i,nt,nt,nt
N#CC1=C2SCN(c3ccccc3)CN2C(=O)CC1c1ccccc1Cl (stereo not drawn),i,i,-7.0,i,nt,i,i,i,i
COc1ccc(C)cc1N(C(=O)c1ccccc1)c1nc2ccccc2s1,i,i,-4.4,-10.4*,-0.163,i,41.5%*,i,32.0%*
COc1ccc(-n2ncc3c(=O)n(CC(=O)NC(C)C)cnc32)cc1,i,i,-1.7,i,nt,i,nt,nt,nt
